Measurements: ChEMBL document CHEMBL3243935, “Analgesic and tranquilizing activity of 5,8-disubstituted 2-aminomethyl-3,4-dihydronaphthalenes” (J Med Chem, 1978)
Active and inactive are the calls of the source.

What was measured:
Rattus norvegicus [1] = assay: Neuroleptic activity in decarboxylase-inhibited Sprague-Dawley CD rat brain assessed as increase in DOPA accumulation at 0.056 mmol/kg relative to control; format: functional; parameters: scale not given: the % may be the effect or the level left
Mus musculus [2] = assay: Analgesic activity in Swiss CD mouse at 100 mg/kg, ip measured 0.5 hr post treatment by hot-plate method relative to control; format: functional; conditions: route intraperitoneal
How it was run: (§1)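 Male mice, about 20 g, dosed ip in saline. Each mouse was dropped into a glass cylinder on an aluminium plate held at 57 °C. Latency to the first flick of a hind foot was timed at 0.5 and 2 h post-dose, with a 10-s cutoff. At least ten mice per dose. Percent control = mean latency ÷ mean control latency × 100; 200% was the lower bound of activity.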

Mus musculus [3] = assay: Analgesic activity in Swiss CD mouse assessed as elevation of response latency at 100 mg/kg, ip measured 0.5 hr post treatment by tail flick method relative to control; format: functional; conditions: route intraperitoneal
How it was run: (§2)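 Male mice, about 20 g, dosed ip in saline (solution or suspension). High-intensity heat was focused on the tail, and latency to a sudden tail flick was timed, with a 10-s cutoff. Tests ran at 0.5 and 2 h post-dose, with at least ten mice per dose. Percent control = mean latency ÷ mean control latency × 100; 200% was the lower bound of activity.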

Mus musculus [4] = assay: Analgesic activity in Swiss CD mouse assessed as elevation of response latency at 100 mg/kg, ip measured 2 hrs post treatment by tail flick method relative to control; format: functional; conditions: route intraperitoneal; how it was run: as §2
Mus musculus [5] = assay: Analgesic activity in Swiss CD mouse at 100 mg/kg, ip measured 2 hrs post treatment by hot-plate method relative to control; format: functional; conditions: route intraperitoneal; how it was run: as §1
Rattus norvegicus [6] = assay: Neuroleptic activity in ip dosed Sprague-Dawley CD rat assessed as reversal of amphetamine-induced stereotypy compound administered 1hr prior challenge; format: functional
How it was run: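 Rats dosed ip, then given amphetamine sulfate 5 mg/kg 1 h later. The ED50 is the dose that reverses the amphetamine-induced stereotypy.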

Mus musculus [7] = assay: Analgesic activity in Swiss CD mouse assessed as elevation of response latency at 56 mg/kg, ip measured 2 hrs post treatment by tail flick method relative to control; format: functional; conditions: route intraperitoneal; how it was run: as §2
Mus musculus [8] = assay: Analgesic activity in Swiss CD mouse assessed as elevation of response latency at 56 mg/kg, ip measured 0.5 hr post treatment by tail flick method relative to control; format: functional; conditions: route intraperitoneal; how it was run: as §2
Mus musculus [9] = assay: Analgesic activity in Swiss CD mouse at 56 mg/kg, ip measured 2 hrs post treatment by hot-plate method relative to control; format: functional; conditions: route intraperitoneal; how it was run: as §1
Canis familiaris [10] = assay: Analgesic activity in dog assessed as increase in response threshold at 16 mg/kg, sc measured 0.5 to 2 hrs post treatment by radiant heat method relative to control; format: functional, organism-based; parameters: dose 16 mg/kg; conditions: Canis lupus familiaris
How it was run: (§3)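 Male mongrel dogs, 9-12 kg. The response threshold was the reflex fasciculation of the back muscles under radiant heat. Testing was at 0.5 and 2 h post-dose, with the end point expressed as percent of control latency.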

Mus musculus [11] = assay: Analgesic activity in Swiss CD mouse at 56 mg/kg, ip measured 0.5 hr post treatment by hot-plate method relative to control; format: functional; conditions: route intraperitoneal; how it was run: as §1
Mus musculus [12] = species on record: Mus musculus; assay: Toxicity in Swiss CD mouse assessed as Straub tail symptom; format: organism-based; conditions: in vivo
Canis familiaris [13] = species on record: Canis familiaris; assay: Analgesic activity in dog assessed as increase in response threshold by radiant heat method; format: functional, organism-based; conditions: Canis lupus familiaris
How it was run: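 Male mongrel dogs (9-12 kg) given drug sc or orally; radiant heat threshold read as reflex fasciculations of the back muscles. Tested at 0.5 and 2 h after dosing, with the end point expressed as percent of control latency.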

Mus musculus [14] = assay: Analgesic activity in ip dosed Swiss CD mouse by hot-plate method relative to control in presence of naloxone; format: functional, organism-based
Mus musculus [15] = assay: Analgesic activity in ip dosed Swiss CD mouse by tail flick method relative to control in presence of naloxone; format: functional, organism-based
Rattus norvegicus [16] = species on record: Rattus norvegicus; assay: Toxicity in Sprague-Dawley CD rat assessed as Straub tail symptom; format: organism-based; conditions: in vivo
Canis familiaris [17] = assay: Analgesic activity in dog assessed as increase in response threshold at 3.2 mg/kg, sc measured 0.5 to 2 hrs post treatment by radiant heat method relative to control; format: functional, Canis lupus familiaris; conditions: route subcutaneous
How it was run: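 Male mongrel dogs (9-12 kg) received the agent sc in saline solution or suspension. The radiant heat stimulus end point was reflex fasciculation of the back muscles. Each animal was tested 0.5 and 2 h after dosing, and the end point was expressed as percent of control latency.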

Mus musculus [18] = assay: Analgesic activity in Swiss CD mouse at 100 mg/kg, ip bid for 4 days measured after 4 days by hot-plate method relative to control; format: functional, organism-based; parameters: dose 100 mg/kg
How it was run: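 Tolerance test in male mice: 100 mg/kg ip bid for 4 days, with hot-plate latency measured against control. A parallel group received morphine sulfate 10 mg/kg ip bid.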

Mus musculus [19] = assay: Analgesic activity in Swiss CD mouse at 100 mg/kg, ip bid for 4 days by tail flick method relative to control in presence of naloxone; format: functional, organism-based; parameters: dose 100 mg/kg
Mus musculus [20] = assay: Analgesic activity in Swiss CD mouse at 100 mg/kg, ip bid for 4 days by hot-plate method relative to control in presence of naloxone; format: functional, organism-based; parameters: dose 100 mg/kg
Rattus norvegicus [21] = assay: Analgesic activity in Sprague-Dawley CD rat at 32 mg/kg, ip measured 0.5 to 2 hrs post treatment by flinch-jump method relative to control; format: functional, organism-based; parameters: dose 32 mg/kg
How it was run: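 Male rats, 200-300 g, dosed ip (saline solution or suspension). A single rising series of 1-s foot shocks was given just before and at 0.5 and 2 h after dosing. The minimum shock intensity (mA) evoking each behaviour was recorded. No response at the 2.2-mA level counted as activity. At least five rats per dose.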

Canis familiaris [22] = assay: Analgesic activity in po dosed dog assessed as increase in response threshold by radiant heat method; format: functional; conditions: Canis lupus familiaris; how it was run: as §3
Rattus norvegicus [23] = assay: Neuroleptic activity in decarboxylase-inhibited Sprague-Dawley CD rat brain assessed as increase in DOPA accumulation at 0.1 mmol/kg relative to control; format: functional; parameters: scale not given: the % may be the effect or the level left
Mus musculus [24] = assay: Analgesic activity in Swiss CD mouse at 100 mg/kg, ip bid for 4 days measured after naloxone challenge on day 4 by hot-plate method relative to control; format: functional, organism-based; parameters: dose 100 mg/kg
Mus musculus [25] = assay: Analgesic activity in Swiss CD mouse assessed as elevation of response latency at 32 mg/kg, ip measured 0.5 hr post treatment by tail flick method relative to control; format: functional; conditions: route intraperitoneal; how it was run: as §2
Mus musculus [26] = assay: Analgesic activity in Swiss CD mouse assessed as elevation of response latency at 32 mg/kg, ip measured 2 hrs post treatment by tail flick method relative to control; format: functional; conditions: route intraperitoneal; how it was run: as §2
Mus musculus [27] = assay: Analgesic activity in Swiss CD mouse at 32 mg/kg, ip measured 0.5 hr post treatment by hot-plate method relative to control; format: functional; conditions: route intraperitoneal; how it was run: as §1
[28] = Toxicity in ip dosed Swiss CD mouse measured 0.5 to 2 hrs post treatment; format: organism-based; conditions: in vivo
Mus musculus [29] = assay: Analgesic activity in Swiss CD mouse at 32 mg/kg, ip measured 2 hrs post treatment by hot-plate method relative to control; format: functional; conditions: route intraperitoneal; how it was run: as §1
Rattus norvegicus [30] = assay: Neuroleptic activity in decarboxylase-inhibited Sprague-Dawley CD rat brain assessed as increase in DOPA accumulation at 0.001 mmol/kg relative to control; format: functional; parameters: scale not given: the % may be the effect or the level left
Mus musculus [31] = assay: Toxicity in Swiss CD mouse assessed as loss of righting reflex at 100 mg/kg, ip measured 0.5 hr post treatment; format: organism-based; parameters: dose 100 mg/kg, route intraperitoneal; conditions: in vivo
How it was run: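 Male Swiss CD mice (about 20 g) given compound ip in saline solution or suspension, usually 5 mL/kg, during hot-plate/tail-flick screening. At least ten mice per dose. Loss of righting reflex noted at 0.5 h after dosing.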

SMILES: Br.COc1ccc(Cl)c2c1CCC(CN1CCOCC1)=C2
- Activity (Rattus norvegicus [1]): 243%
- Activity (Mus musculus [2]): 95%
- Activity (Mus musculus [3]): 136%
- Activity (Mus musculus [4]): 125%
- Activity (Mus musculus [5]): 90%
- ED50 (Rattus norvegicus [6]): > 32 mg/kg

SMILES: CCOC(=O)C1(c2ccccc2)CCN(C)CC1 [MEPERIDINE]
- Activity (Mus musculus [7]): 160%
- Activity (Mus musculus [8]): 194%
- Activity (Mus musculus [9]): 231%
- Activity (Canis familiaris [10]): Active
- Activity (Mus musculus [11]): 296%

SMILES: COc1ccc(Cl)c2c1CCC(CN1CCC(C(N)=O)CC1)=C2.O
- Activity (Mus musculus [12]): Non-toxic
- Activity (Canis familiaris [13]): inactive
- Activity (Mus musculus [14]): inactive
- Activity (Mus musculus [2]): 314%
- Activity (Mus musculus [15]): inactive
- Activity (Mus musculus [3]): 274%
- Activity (Mus musculus [4]): 132%
- Activity (Rattus norvegicus [16]): Non-toxic
- Activity (Mus musculus [5]): 329%

SMILES: Br.COc1ccc(Cl)c2c1CCC(CN1CCCC1)=C2
- Activity (Canis familiaris [17]): 50%
- Activity (Mus musculus [18]): Active
- Activity (Mus musculus [19]): Active
- Activity (Mus musculus [20]): Active
- Activity (Rattus norvegicus [21]): Active
- Activity (Mus musculus [2]): 282%
- Activity (Mus musculus [3]): 238%
- ED50 (Canis familiaris [22]): 16.2 mg/kg
- Activity (Mus musculus [4]): 135%
- Activity (Rattus norvegicus [23]): 288%
- Activity (Mus musculus [24]): Active
- Activity (Mus musculus [5]): 117%
- ED50 (Rattus norvegicus [6]): 32 mg/kg

SMILES: COc1ccc(Cl)c2c1CCC(CN1CCC(OC(C)=O)(c3ccccc3)CC1)=C2.Cl.O
- Activity (Mus musculus [12]): Toxic
- Activity (Mus musculus [25]): 317%
- Activity (Mus musculus [26]): 320%
- Activity (Mus musculus [14]): inactive
- Activity (Mus musculus [15]): inactive
- Activity (Mus musculus [27]): 315%
- LD50 [28]: 32 mg/kg
- Activity (Rattus norvegicus [16]): Toxic
- Activity (Mus musculus [29]): 345%

SMILES: CCOC1(c2ccccc2)CCN(CC2=Cc3c(Cl)ccc(OC)c3CC2)CC1
- Activity (Mus musculus [2]): 262%
- Activity (Mus musculus [3]): 196%
- Activity (Mus musculus [4]): 157%
- Activity (Rattus norvegicus [30]): 491%
- Activity (Mus musculus [5]): 156%

SMILES: CCc1ccc2c(c1)C=C(CN1CCCC1)CC2.Cl
- Activity (Mus musculus [31]): Toxic
- Activity (Mus musculus [4]): 198%
- Activity (Mus musculus [5]): 130%
